Reference: ChEMBL document CHEMBL3124806, “Imidazopyridine-fused [1,3]-diazepinones: synthesis and antiproliferative activity” (Eur J Med Chem, 2014)

Assays:
Type in all cases: functional
NCI-H322M = test: Cytotoxicity against human NCI-H322M cells assessed as cell growth at 10 uM after 48 hrs by SRB assay relative to untreated control; conditions: read-out: Activity
In short: (§1)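 NCI-60 one-dose screen: each agent added at 10 µM, cultures incubated 48 h. Endpoint by sulforhodamine B protein-binding dye read spectrophotometrically; growth expressed as percent of untreated control cells.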

SK-MEL-28 = test: Cytotoxicity against human SK-MEL-28 cells assessed as cell growth at 10 uM after 48 hrs by SRB assay relative to untreated control; conditions: SK-MEL-28, 48 h, read-out: Activity
In short: (§2)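 NCI-60 single-dose screen. Compounds were added to the cultures at 10 μM and incubated for 48 h. The end point was sulforhodamine B protein staining read spectrophotometrically. Growth is reported as percent of untreated control cells.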

A498 = test: Cytotoxicity against human A498 cells assessed as cell growth at 10 uM after 48 hrs by SRB assay relative to untreated control; conditions: A498, 48 h, read-out: Activity
In short: (§3)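 NCI-60 panel screen at a single concentration of 10 μM with 48 h incubation. Cell density measured by sulforhodamine B protein-binding dye and read spectrophotometrically. Growth expressed as percent of untreated control cells.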

COLO 205 = test: Cytotoxicity against human COLO205 cells assessed as cell growth at 10 uM after 48 hrs by SRB assay relative to untreated control; conditions: COLO 205, 48 h, read-out: Activity; in short: as §3
LOX IMVI = test: Cytotoxicity against human LOXIMVI cells assessed as cell growth at 10 uM after 48 hrs by SRB assay relative to untreated control; conditions: read-out: Activity; in short: as §3
SNB-75 = test: Cytotoxicity against human SNB75 cells assessed as cell growth at 10 uM after 48 hrs by SRB assay relative to untreated control; conditions: SNB-75, 48 h, read-out: Activity; in short: as §2
K562 = test: Cytotoxicity against human K562 cells assessed as cell growth at 10 uM after 48 hrs by SRB assay relative to untreated control; conditions: K562, 48 h, read-out: Activity; in short: as §3
RXF 393 = test: Cytotoxicity against human RXF393 cells assessed as cell growth at 10 uM after 48 hrs by SRB assay relative to untreated control; conditions: RXF 393, 48 h, read-out: Activity; in short: as §1
SNB-19 = test: Cytotoxicity against human SNB19 cells assessed as cell growth at 10 uM after 48 hrs by SRB assay relative to untreated control; conditions: SNB-19, 48 h, read-out: Activity; in short: as §2
NCI-H460 = test: Cytotoxicity against human NCI-H460 cells assessed as cell growth at 10 uM after 48 hrs by SRB assay relative to untreated control; conditions: NCI-H460, 48 h, read-out: Activity; in short: as §1
SR = test: Cytotoxicity against human SR cells assessed as cell growth at 10 uM after 48 hrs by SRB assay relative to untreated control; conditions: read-out: Activity; in short: as §2
BT-549 = test: Cytotoxicity against human BT549 cells assessed as cell growth at 10 uM after 48 hrs by SRB assay relative to untreated control; conditions: BT-549, 48 h, read-out: Activity; in short: as §3
HL-60(TB) = test: Cytotoxicity against human HL-60(TB) cells assessed as cell growth at 10 uM after 48 hrs by SRB assay relative to untreated control; conditions: HL-60, 48 h, read-out: Activity
In short: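 NCI-60 human tumour cell line panel; a single 10 µM concentration was added to the cultures and incubated 48 h. Endpoint was sulforhodamine B protein-binding dye read spectrophotometrically, with growth reported as percent of untreated control cells.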

MDA-MB-468 = test: Cytotoxicity against human MDA-MB-468 cells assessed as cell growth at 10 uM after 48 hrs by SRB assay relative to untreated control; conditions: MDA-MB-468, 48 h, read-out: Activity; in short: as §1
MCF7 = test: Cytotoxicity against human MCF7 cells assessed as cell growth at 10 uM after 48 hrs by SRB assay relative to untreated control; conditions: MCF7, 48 h, read-out: Activity; in short: as §3
OVCAR-3 = test: Cytotoxicity against human OVCAR3 cells assessed as cell growth at 10 uM after 48 hrs by SRB assay relative to untreated control; conditions: OVCAR-3, 48 h, read-out: Activity; in short: as §1
[1] = Cytotoxicity against human OVCAR5 cells assessed as cell growth at 10 uM after 48 hrs by SRB assay relative to untreated control; conditions: OVCAR-5, 48 h, read-out: Activity; in short: as §1
RPMI-8226 = test: Cytotoxicity against human RPMI8226 cells assessed as cell growth at 10 uM after 48 hrs by SRB assay relative to untreated control; conditions: RPMI-8226, 48 h, read-out: Activity; in short: as §1
OVCAR-8 = test: Cytotoxicity against human OVCAR8 cells assessed as cell growth at 10 uM after 48 hrs by SRB assay relative to untreated control; conditions: OVCAR-8, 48 h, read-out: Activity; in short: as §1
UACC-62 = test: Cytotoxicity against human UACC62 cells assessed as cell growth at 10 uM after 48 hrs by SRB assay relative to untreated control; conditions: UACC-62, 48 h, read-out: Activity; in short: as §2
MDA-MB-435 = test: Cytotoxicity against human MDA-MB-435 cells assessed as cell growth at 10 uM after 48 hrs by SRB assay relative to untreated control; conditions: MDA-MB-435, 48 h, read-out: Activity; in short: as §1
[2] = Cytotoxicity against human UO31 cells assessed as cell growth at 10 uM after 48 hrs by SRB assay relative to untreated control; conditions: UO-31, 48 h, read-out: Activity; in short: as §2
SF-539 = test: Cytotoxicity against human SF539 cells assessed as cell growth at 10 uM after 48 hrs by SRB assay relative to untreated control; conditions: SF-539, 48 h, read-out: Activity; in short: as §1
MOLT-4 = test: Cytotoxicity against human MOLT4 cells assessed as cell growth at 10 uM after 48 hrs by SRB assay relative to untreated control; conditions: MOLT-4, 48 h, read-out: Activity; in short: as §1
CAKI-1 = test: Cytotoxicity against human Caki1 cells assessed as cell growth at 10 uM after 48 hrs by SRB assay relative to untreated control; conditions: CAKI-1, 48 h, read-out: Activity; in short: as §3
TK-10 = test: Cytotoxicity against human TK10 cells assessed as cell growth at 10 uM after 48 hrs by SRB assay relative to untreated control; conditions: TK-10, 48 h, read-out: Activity; in short: as §2
[3] = Cytotoxicity against human Hs578T cells assessed as cell growth at 10 uM after 48 hrs by SRB assay relative to untreated control; conditions: Hs-578T, read-out: Activity; in short: as §3

Row | Compound | growth at 10 µM (NCI-H322M) [%] | growth at 10 µM (SK-MEL-28) [%] | growth at 10 µM (A498) [%] | growth at 10 µM (COLO 205) [%] | growth at 10 µM (LOX IMVI) [%] | growth at 10 µM (SNB-75) [%] | growth at 10 µM (RXF 393) [%] | growth at 10 µM (SNB-19) [%] | growth at 10 µM (NCI-H460) [%] | growth at 10 µM (SR) [%] | growth at 10 µM (BT-549) [%] | growth at 10 µM (MDA-MB-468) [%] | growth at 10 µM (MCF7) [%] | growth at 10 µM (OVCAR-3) [%] | growth at 10 µM [1] [%] | growth at 10 µM (RPMI-8226) [%] | growth at 10 µM (OVCAR-8) [%] | growth at 10 µM (UACC-62) [%] | growth at 10 µM (MDA-MB-435) [%] | growth at 10 µM [2] [%] | further results
1 | Cc1ccc(C2=Nc3nc4ccccn4c3C(=O)[C@@H]3CCCN23)cc1 | 104 | 108 | 68.5 | 94.4 | 87.4 | 90 | 85.2 | 92.2 | 102 | 88.5 | 94.2 | 94.8 | 89 | 96.7 | 91.1 | 105 | 98.1 | 101 | 91.1 | 80.3 | growth at 10 µM (K562): 104%; growth at 10 µM (HL-60(TB)): 125%; growth at 10 µM (SF-539): 92.5%; growth at 10 µM (MOLT-4): 92.4%; growth at 10 µM (CAKI-1): 91.8%; growth at 10 µM (TK-10): 110%; growth at 10 µM [3]: 94%
2 | O=C1c2c(nc3ccccn23)NC(=O)N2CCC[C@@H]12 | 106 | 106 | 88.5 | 123 | 92.8 | 96.5 | 104 | 104 | 105 | 126 | 82.8 | 93.5 | 99.9 | 108 | 101 | 103 | 94.2 | 104 | 94.9 | 95.1 | growth at 10 µM (SF-539): 91.7%; growth at 10 µM (MOLT-4): 120%; growth at 10 µM (CAKI-1): 97.9%; growth at 10 µM (TK-10): 99.6%; growth at 10 µM [3]: 94.6%
3 | COc1ccc(C2=Nc3nc4ccccn4c3C(=O)[C@H](Cc3ccccc3)N2)cc1 | 106 | 98.1 | 112 | 127 | 95.2 | 77.5 | 107 | 103 | 104 | 105 | 85.3 | 98.5 | 90.1 | 110 | 107 | 98.1 | 91.4 | 99.5 | 51.4 | 83.5 | growth at 10 µM (K562): 86%; growth at 10 µM (SF-539): 97.2%; growth at 10 µM (MOLT-4): 113%; growth at 10 µM (CAKI-1): 87.7%; growth at 10 µM (TK-10): 133%; growth at 10 µM [3]: 96.4%
4 | Cc1ccc(C2=Nc3nc4ccccn4c3C(=O)[C@H](Cc3ccccc3)N2)cc1 | 104 | 109 | 101 | 113 | 85.8 | 80.2 | 95.7 | 96.4 | 103 | 89.7 | 88.3 | 84.5 | 76.2 | 99.3 | 99.2 | 107 | 92.9 | 93.2 | 46.8 | 77 | growth at 10 µM (K562): 87.9%; growth at 10 µM (HL-60(TB)): 116%; growth at 10 µM (SF-539): 98.8%; growth at 10 µM (MOLT-4): 92.8%; growth at 10 µM (CAKI-1): 76.8%; growth at 10 µM (TK-10): 135%; growth at 10 µM [3]: 96.2%
